Bioassay records: PubChem BioAssay, Sanford-Burnham Center for Chemical Genomics
APJ agonist: activates the human apelin receptor APJ; activation, % at 20 µM; 330,000 tested, 0.11% active; P35414; AID 2520; CHO-K1 APJ PathHunter beta-arrestin, luminescence; 0% DMSO wells, 100% apelin;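 active = activation more than six SD over the plate average, tested at 20 µM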
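Incubation: overnight seeding, 90 min compound at 25 °C, 1 h detection; test system: PathHunter CHO-K1 APJ (AGTRL-1) beta-arrestin reporter cells; amount: 1000 cells/well; doses: one dose, 20 µM compound, 1% DMSO; measured by: beta-gal luminescence; measure: agonist-driven arrestin binding to APJ; benchmarks: negative DMSO alone, positive Apelin-13 at 10 nM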
EBI2 antag: EBI2 (human) antagonism. inhibition, % at 5 µM. AID 651636. 360,000 tested, 0.81% active. P32249. EBI2 beta-arrestin recruitment, luminescence, 7a,25-OHC stimulated; in the data active = inhibition above about 38%;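 note: enzyme fragment complementation signal reports receptor beta-arrestin coupling in cells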
APJ antagonist: antagonists of human APJ apelin receptor; CHO-K1 APJ beta-arrestin complementation, luminescence; inhibition, % at 20 µM; 330,000 tested, 0.32% active; AID 2521;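 active = inhibition above about 40% at 20 µM, limit read from the data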;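 note: cells challenged with 10 nM apelin-13 agonist together with compound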
CCR6 antag: antagonists of human CCR6 receptor | AID 493098 | 340,000 tested, 0.49% active | P51684 | inhibition, % at 20 µM | CHO-K1 CCR6 PathHunter beta-arrestin, luminescence, CCL20-stimulated;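 active = compounds whose inhibition of the agonist-driven luminescence signal at 20 µM reaches about 50%, limit read from the data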;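 note: cells stimulated with CCL20 at 14 nM final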
Target sequence (P51684 whole entry, looked up): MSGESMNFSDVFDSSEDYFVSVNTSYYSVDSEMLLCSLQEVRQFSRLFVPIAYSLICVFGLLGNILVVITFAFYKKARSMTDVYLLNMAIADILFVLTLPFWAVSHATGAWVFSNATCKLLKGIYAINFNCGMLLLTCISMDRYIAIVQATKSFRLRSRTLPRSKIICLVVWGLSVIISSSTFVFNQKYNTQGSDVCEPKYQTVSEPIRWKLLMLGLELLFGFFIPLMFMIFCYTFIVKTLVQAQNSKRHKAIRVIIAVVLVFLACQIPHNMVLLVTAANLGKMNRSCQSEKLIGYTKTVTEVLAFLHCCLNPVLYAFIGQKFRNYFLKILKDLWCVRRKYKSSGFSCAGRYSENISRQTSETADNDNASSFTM
CXCR6 inh: inhibitors of human CXCR6 receptor. inhibition, % at 20 µM. CHO-K1 PathHunter CXCR6 beta-arrestin, luminescence. AID 602244. 360,000 tested, 0.36% active; in the data active = inhibition above about 34%, passing the limit was not always enough;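 note: antagonist mode with CXCL16 agonist at 10 nM final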
Target sequence (O00574 whole entry, looked up): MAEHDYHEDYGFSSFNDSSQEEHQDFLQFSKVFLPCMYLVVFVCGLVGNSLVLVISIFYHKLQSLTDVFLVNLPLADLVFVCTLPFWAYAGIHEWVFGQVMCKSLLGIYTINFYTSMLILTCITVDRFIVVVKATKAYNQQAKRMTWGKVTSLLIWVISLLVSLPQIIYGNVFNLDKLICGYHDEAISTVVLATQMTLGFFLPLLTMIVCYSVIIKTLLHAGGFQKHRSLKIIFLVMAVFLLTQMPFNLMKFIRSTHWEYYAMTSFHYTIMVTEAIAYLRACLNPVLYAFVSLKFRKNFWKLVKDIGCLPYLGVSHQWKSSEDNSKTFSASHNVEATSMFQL
EBI2 antag conf: EBI2 (human) antagonism, single concentration confirmation. shares compounds with EBI2 antag. EBI2 beta-arrestin luminescence, 7a,25-OHC antagonism. inhibition, % at 5 µM. 2,400 tested, 29% active. AID 651997;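 active = inhibition of at least 50%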
EBI2 agonist: counter-screen for EBI2 antagonists: EBI2 agonist activity; shares compounds with EBI2 antag; EBI2-expressing cells, agonist mode, luminescence, 60 min; 0% vehicle, 100% 7α,25-dihydroxycholesterol control; activation, % at 5 µM; 2,400 tested, under 10 active; AID 652000;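 active = activation of at least 50%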
bGal counter: counter-screen for EBI2 antagonists: E. coli beta-galactosidase inhibition; shares compounds with EBI2 antag; purified beta-galactosidase, luminescent Galacton Star, 15 min; inhibition, % at 5 µM; 2,400 tested, 1% active;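 active = replicate-average signal at least 3 plate SD below neutral wells, shown as high inhibition, flagging enzyme-inhibiting false positives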;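 note: higher means stronger loss of beta-gal luminescence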
Of the large screens only hits and unclear results are named; the others gave an inactive call (follow-up assays come after a bar, where shown). A selection: hits, their analogues and other compounds. The true share with any hit is near 1.5%.

Cc1ccc(NC(=O)c2ccc(S(=O)(=O)N3CCCCC3)cc2)cc1	EBI2 antag 44.6 | EBI2 antag conf inactive | EBI2 agonist inactive | bGal counter inactive
O=C(c1ccc(Cl)cc1)N1CCC(O)(CSc2ccc(Cl)cc2Cl)CC1	EBI2 antag 65.5 | EBI2 antag conf 55.7 | EBI2 agonist inactive | bGal counter inactive
CCOC(=O)c1ccc(S(=O)(=O)N2CCN(C(=O)c3cc(=O)c4ccccc4o3)CC2)cc1	EBI2 antag 59.8 | EBI2 antag conf inactive | EBI2 agonist inactive | bGal counter inactive
Cc1ccc(N=C2NC(=O)/C(=C/c3cccnc3)S2)cc1C	EBI2 antag 47 | EBI2 antag conf inactive | EBI2 agonist inactive | bGal counter inactive
CC1(C(=O)Nc2cccc(C#N)c2)CCN1C(=O)Cc1ccc(-c2ccccc2)cc1 (configuration not stated)	none (no result: APJ agonist, APJ antagonist, CCR6 antag)
CC(C)(C)c1nnc(N/N=C/c2ccc(Br)cc2)n(N)c1=O	EBI2 antag 92 | EBI2 antag conf 80 | EBI2 agonist inactive | bGal counter inactive
O=C(/C=C/c1ccccc1)N1CCN(Cc2nc3ccccc3c(=O)[nH]2)CC1	EBI2 antag 72 | EBI2 antag conf 75 | EBI2 agonist inactive | bGal counter inactive
N#Cc1c(-c2ccc(Cl)cc2)n(O)c2ccccc12	none (no result: APJ agonist, APJ antagonist)
CC(=O)c1nn(-c2ccc(Br)cc2)cc1C(=O)c1ccccc1	EBI2 antag 52.2 | EBI2 antag conf inactive | EBI2 agonist inactive | bGal counter inactive
CCCNC(=O)C1(C)CCN(C(=O)c2ccc(C)c(F)c2)C1 (configuration not stated)	none (no result: APJ agonist, APJ antagonist, CCR6 antag)
NS(=O)(=O)c1ccc(N/N=C/c2ccc(O)c(O)c2O)c([N+](=O)[O-])c1	none (no result: APJ agonist, APJ antagonist)
O=C(CCN1C(=O)c2cccc3cccc(c23)C1=O)N1CCOCC1	none
Cc1cc(OCC(=O)N(C)C2CCCCC2)ccc1Cl	EBI2 antag 73.6 | EBI2 antag conf inactive | EBI2 agonist inactive | bGal counter inactive
COC(=O)[C@]12CCCCC=C1N(Cc1ccco1)C(=O)[C@H](CC(=O)N1CCOCC1)C2	none (no result: APJ agonist, APJ antagonist, CCR6 antag)
Cc1ccc(NC(=S)NCc2ccccn2)cc1	none
Cc1ccc(OCc2nnc(SCC(=O)N3c4ccccc4Sc4ccc(Cl)cc43)o2)cc1	none
O=C(O)c1cnn(-c2nc(-c3ccc(F)cc3)cs2)c1C(F)(F)F	none
O=C(c1cc2cc(Br)ccc2o1)N1CCN(c2ccccc2)CC1	EBI2 antag 53 | EBI2 antag conf inactive | EBI2 agonist inactive | bGal counter inactive
CCOC(=O)C1CCN(C(=O)CSc2ccc(Cl)cc2)CC1	EBI2 antag 76.7 | EBI2 antag conf inactive | EBI2 agonist inactive | bGal counter inactive
CC(C)c1ccc(NC(=S)Nc2cccc3ccccc23)cc1	EBI2 antag 43.5 | EBI2 antag conf inactive | EBI2 agonist inactive | bGal counter inactive
c1ccc(Cc2nn3c(COc4ccccc4)nnc3s2)cc1	EBI2 antag 60.2 | EBI2 antag conf inactive | EBI2 agonist inactive | bGal counter inactive
Cc1ccccc1-c1cnc(C(O)c2ccc(F)cc2C)[nH]1 (configuration not stated)	none (no result: APJ agonist, APJ antagonist, CCR6 antag)
CCCCNC(=O)C(NC(=O)c1cnc(C)cn1)C(=O)c1ccccc1 (configuration not stated)	none (no result: APJ agonist, APJ antagonist, CCR6 antag, CXCR6 inh)
O=C(Nc1ccnc(-c2cccnc2)n1)c1ccc(Cl)c(Cl)c1	EBI2 antag 46 | EBI2 antag conf inactive | EBI2 agonist inactive | bGal counter inactive
COc1ccc(OCC(=O)N2CCN(S(=O)(=O)c3ccc(Cl)s3)CC2)cc1	EBI2 antag 87 | EBI2 antag conf 79 | EBI2 agonist inactive | bGal counter inactive
COc1ccc(C(=O)Nc2nc(-c3ccc([N+](=O)[O-])cc3)c(-c3ccccc3)s2)cc1	none
O=C(O)c1ccc(-c2ccc(/C=N/Nc3ccc([N+](=O)[O-])cc3)o2)cc1	none
Cc1nc2ccccc2c(=O)n1-c1cccc(NC(=O)c2cccs2)c1	none
CCOC(=O)C1(CC2CCCCO2)CCN(C(=O)Nc2ccc(SC)cc2)CC1 (configuration not stated)	EBI2 antag 40.4 | EBI2 antag conf inactive | EBI2 agonist inactive | bGal counter inactive
CNC(=O)c1sc(SC)cc1-c1ccc(Cl)cc1	EBI2 antag 50.3 | EBI2 antag conf inactive | EBI2 agonist inactive | bGal counter inactive
Cc1ccc(NC(=O)c2ccc([N+](=O)[O-])o2)c(C)c1	none
OC(COc1ccc(Cl)cc1)CN1CCCCC1 (configuration not stated)	none
O=c1c(-c2ccccc2)nc2ccccc2n1C(c1ccccc1)c1nc2ccccc2[nH]1 (configuration not stated)	none (no result: APJ agonist, APJ antagonist, CCR6 antag, CXCR6 inh)
COc1ccc(CCNc2cc(-c3ccccc3)nc3ncnn23)cc1	EBI2 antag 45.0 | EBI2 antag conf inactive | EBI2 agonist inactive | bGal counter inactive
O=C(c1cc2ccccc2o1)N1CCN(c2ncccn2)CC1	EBI2 antag 59 | EBI2 antag conf inactive | EBI2 agonist inactive | bGal counter inactive
COc1ccc(CCn2c(C)ccc2C)cc1OC	none (no result: EBI2 antag, CCR6 antag, CXCR6 inh)
CC(C)(C)Nc1ncnc2sc(-c3ccccc3)cc12	EBI2 antag 73 | EBI2 antag conf inactive | EBI2 agonist inactive | bGal counter inactive
COc1ccc(-c2[nH]n(-c3ccc([N+](=O)[O-])cc3)c(=O)c2C=NCc2ccc(F)cc2)cc1	none
C(=C\c1nc(N2CCCC2)c2ccccc2n1)/c1ccccc1	EBI2 antag 40.6 | EBI2 antag conf 59.1 | EBI2 agonist inactive | bGal counter inactive
O=C(c1ccc(CSc2ccc(Cl)cc2)o1)N1CCOCC1	none (no result: APJ agonist, APJ antagonist, CCR6 antag)
O=S(=O)(c1ccc(NC(=S)Nc2ccc(OC(F)F)cc2)cc1)N1CCOCC1	EBI2 antag 49.1 | EBI2 antag conf inactive | EBI2 agonist inactive | bGal counter inactive
CC1(C(=O)NS(=O)(=O)c2cccc(Cl)c2)CCN1C(=O)C/C=C/c1ccccc1 (configuration not stated)	none (no result: APJ agonist, APJ antagonist, CCR6 antag)
Cc1ccc2c(c1)C(=O)C(=O)N2CC(=O)OC(C)C	none
CC(=O)c1nn(-c2ccc(Cl)cc2)cc1C(=O)c1ccc(C)cc1	EBI2 antag 87.7 | EBI2 antag conf 51.4 | EBI2 agonist inactive | bGal counter inactive
O=C(CN1CCN(c2ccc(Cl)cc2[N+](=O)[O-])CC1)N1CCOCC1	none
